# Reference: ChEMBL document CHEMBL1126221, “Antimitotic agents: structure-activity studies with some pyridine derivatives” (J Med Chem, 1992)
# pIC50: −log10 of the molar value. Where “and” joins values, the source holds several entries; their conditions need not be identical. Equal values may be shown once.
# Key:
# L1210 [1] = assay: Concentration required to inhibit proliferation of cultured lymphoid leukemia L1210 cells to 50% growth over 48 hours; format: functional, cell-based; details: Mus musculus, L1210, 48 h
# How it was run: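 Cultured lymphoid leukemia L1210 cells were exposed to agent for 48 h. IC50 is the micromolar concentration that holds proliferation to 50% growth.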
# L1210 [2] = assay: Compound was tested in vivo against mitosis of […] metaphase after 12 hr at 400 mg/kg dose; format: functional, Mus musculus
# How it was run: (§1)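 Mice implanted ip with L1210 leukemia cells got a single ip injection of test agent or control. Cells were harvested 6, 12 and 24 h after treatment and scored for percentage of cells in metaphase.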
# L1210 [3] = assay: Compound was tested in vivo against mitosis of […] metaphase after 12 hr at 600 mg/kg dose; format: functional, Mus musculus; how it was run: as §1
# L1210 [4] = assay: Compound was tested in vivo against mitosis of […] metaphase after 24 hr at 400 mg/kg dose; format: functional, Mus musculus; how it was run: as §1
# L1210 [5] = assay: Compound was tested in vivo against mitosis of […] metaphase after 24 hr at 600 mg/kg dose; format: functional, Mus musculus; how it was run: as §1
# L1210 [6] = assay: Compound was tested in vivo against mitosis of […] metaphase after 6 hr at 400 mg/kg dose; format: functional, Mus musculus; how it was run: as §1
# L1210 [7] = assay: Compound was tested in vivo against mitosis of […] metaphase after 6 hr at 600 mg/kg dose; format: functional, Mus musculus; how it was run: as §1
# L1210 [8] = assay: Effect of the compound(10 uM) on DNA synthesis in L1210 cells in culture measured as incorporation of [3H]L-Leu; format: functional, Mus musculus; details: in the assay text read “protein synthesis” for “DNA synthesis”
# How it was run: (§2)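 Cultured L1210 cells were treated with agent at 2.5–50 μM. Labeled precursor incorporation is reported as percent of control: [3H]dThd into DNA, […] into DNA and RNA, and [3H]L-Leu into protein.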
# L1210 [9] = assay: Effect of the compound(10 uM) on DNA synthesis in L1210 cells in culture measured as incorporation of [5-3H]-Urd; format: functional, Mus musculus
# L1210 [10] = assay: Effect of the compound(10 uM) on RNA synthesis in L1210 cells in culture measured as incorporation of [5-3H]-Urd; format: functional, Mus musculus; how it was run: as §2
# L1210 [11] = assay: Effect of the compound(25 uM) on DNA synthesis in L1210 cells in culture measured as incorporation of [3H]L-Leu; format: functional, Mus musculus; details: in the assay text read “protein synthesis” for “DNA synthesis”; how it was run: as §2
# L1210 [12] = assay: Effect of the compound(25 uM) on DNA synthesis in L1210 cells in culture measured as incorporation of [5-3H]-Urd; format: functional, Mus musculus; how it was run: as §2
# L1210 [13] = assay: Effect of the compound(25 uM) on RNA synthesis in L1210 cells in culture measured as […]; format: functional, Mus musculus
# L1210 [14] = assay: Effect of the compound(50 uM) on DNA synthesis in L1210 cells in culture measured as incorporation of [3H]L-Leu; format: functional, Mus musculus; details: in the assay text read “protein synthesis” for “DNA synthesis”; how it was run: as §2
# L1210 [15] = assay: Effect of the compound(50 uM) on DNA synthesis in L1210 cells in culture measured as incorporation of [3H]dThd; format: functional, Mus musculus; how it was run: as §2
# L1210 [16] = assay: Effect of the compound(50 uM) on DNA synthesis in L1210 cells in culture measured as incorporation of [5-3H]-Urd; format: functional, Mus musculus; how it was run: as §2
# L1210 [17] = assay: Effect of the compound(50 uM) on RNA synthesis in L1210 cells in culture measured as incorporation of [5-3H]-Urd; format: functional, Mus musculus; how it was run: as §2
# L1210 [18] = assay: Effect on the mitosis of cultured L1210 cells measured ain metaphase t 12 hours and 3 uM concentration; format: functional, Mus musculus
# How it was run: (§3)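 Cultured L1210 cells were exposed for 12 h to 0, 3, 10, 30, 50 or 100 μM agent. Read-out was the percentage of cells in metaphase.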
# L1210 [19] = assay: Effect on the mitosis of cultured L1210 cells measured in metaphase at 12 hours and 0 uM concentration; format: functional, Mus musculus; how it was run: as §3
# L1210 [20] = assay: Effect on the mitosis of cultured L1210 cells measured in metaphase at 12 hours and 10 uM concentration; format: functional, Mus musculus; how it was run: as §3
# L1210 [21] = assay: Effect on the mitosis of cultured L1210 cells measured in metaphase at 12 hours and 100 uM concentration; format: functional, Mus musculus; how it was run: as §3
# L1210 [22] = assay: Effect on the mitosis of cultured L1210 cells measured in metaphase at 12 hours and 50 uM concentration; format: functional, Mus musculus; how it was run: as §3
# L1210 [23] = assay: Effect on the mitosis of cultured L1210 cells measured in metaphase t 12 hours and 30 uM concentration; format: functional, Mus musculus; how it was run: as §3
# P388 [24] = assay: Compound was evaluated for antitumor activity against mice implanted with lymphatic leukemia P388 cells (10e6 tumor cells) after intraperitoneal administration of 240 mg/kg per injection (1-5 days); format: functional; details: Mus musculus, P388, ip
# How it was run: (§4)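 Mice implanted ip with 10⁶ lymphocytic leukemia P388 cells; drug given ip on days 1-5. Read-out is % increase in life span (% ILS) versus untreated controls, reported at the highest nontoxic dose tested.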
# P388 [25] = assay: Compound was evaluated for antitumor activity against mice implanted with lymphatic leukemia P388 cells (10e6 tumor cells) after intraperitoneal administration of 200 mg/kg per injection (1-5 days); format: functional; details: Mus musculus, P388, ip; how it was run: as §4
# P388 [26] = assay: Compound was evaluated for antitumor activity against mice implanted with lymphatic leukemia P388 cells (10e6 tumor cells) after intraperitoneal administration of 200 mg/kg per injection; format: functional; details: Mus musculus, P388, ip
# [27] = Compound's concentration required to inhibit proliferation of cultured KB cells to 50% growth during 48 hours.; format: functional, cell-based; details: Homo sapiens
# P388 [28] = assay: Compound was evaluated for antitumor activity against mice implanted with lymphatic leukemia P388 cells (10e6 tumor cells) after intraperitoneal administration of 200 mg/kg per injection (highest dose tested); format: functional; details: Mus musculus, P388, ip
# How it was run: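 Mice implanted ip with 10⁶ P388 leukemia cells and treated ip on days 1-5. % increase in life span is reported at the highest dose tested.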
smiles,measurement,setting,value
CCOC(=O)Nc1cc(NC(C)C(=O)COc2ccccc2)c([N+](=O)[O-])c(N)n1 (stereo unspecified),pIC50,L1210 [1],4.05
CCCCC(O)C(C)Nc1cc(NC(=O)OCC)nc(N)c1[N+](=O)[O-] (stereo unspecified),pIC50,L1210 [1],4.26
CCOC(=O)Nc1cc(NC(C)/C(=N/O)c2ccccc2)c([N+](=O)[O-])c(N)n1 (stereo unspecified),Cells in metaphase,L1210 [2],0.8%
same,Cells in metaphase,L1210 [3],1.4%
same,Cells in metaphase,L1210 [4],1.6%
same,Cells in metaphase,L1210 [5],0.4%
same,Cells in metaphase,L1210 [6],0.6%
same,Cells in metaphase,L1210 [7],0.9%
same,Control,L1210 [8],79%
same,Uridine incorporation into DNA (% of control),L1210 [9],38% and 42%
same,Control,L1210 [10],55%
same,pIC50,L1210 [1],4.49
same,Control,L1210 [11],101%
same,Control,L1210 [12],25% and 13%
same,Control,L1210 [13],22%
same,Control,L1210 [14],37%
same,Control,L1210 [15],12%
same,Control,L1210 [16],17%
same,Control,L1210 [17],24%
same,Cells in metaphase,L1210 [18],2%
same,Cells in metaphase,L1210 [19],2%
same,Cells in metaphase,L1210 [20],3%
same,Cells in metaphase,L1210 [21],5%
same,Cells in metaphase,L1210 [22],14%
same,Cells in metaphase,L1210 [23],4%
same,ILS at 240 mg/kg,P388 [24],80%
CCOC(=O)Nc1cc(N[C@@H](C)[C@H](O)c2ccccc2)c([N+](=O)[O-])c(N)n1,pIC50,L1210 [1],5.11
same,ILS at 200 mg/kg,P388 [25],53%
CCOC(=O)Nc1cc(NC(/C(=N/O)c2ccccc2)c2ccccc2)c([N+](=O)[O-])c(N)n1 (stereo unspecified),pIC50,L1210 [1],4.35
CCOC(=O)Nc1cc(N[C@@H](C)/C(=N\O)c2ccc(O)cc2)c([N+](=O)[O-])c(N)n1,pIC50,L1210 [1],4.59
CCOC(=O)Nc1cc(N[C@H](C)[C@@H](O)c2ccccc2)c(N)c(N)n1,pIC50,L1210 [1],5.23
same,ILS at 200 mg/kg,P388 [25],10%
CCOC(=O)Nc1cc(N[C@@H](C)[C@H](O)c2ccc(O)cc2)c([N+](=O)[O-])c(N)n1,pIC50,L1210 [1],4.92
same,ILS at 200 mg/kg,P388 [25],20%
CCCCC(Nc1cc(NC(=O)OCC)nc(N)c1[N+](=O)[O-])C(C)O (stereo unspecified),pIC50,L1210 [1],4.25
CCOC(=O)Nc1cc(NC(C)C(O)c2ccc3c(c2)OCO3)c([N+](=O)[O-])c(N)n1 (stereo unspecified),pIC50,L1210 [1],4.68
CCOC(=O)Nc1cc(N/N=C/c2ccccc2)c(N)c(N)n1,ILS at 200 mg/kg,P388 [26],3%
CCOC(=O)Nc1cc(N)c([N+](=O)[O-])c(N)n1,pIC50,[27],4.32
same,ILS at 200 mg/kg,P388 [26],0%
CCOC(=O)Nc1cc(N[C@H](C)[C@@H](O)c2ccccc2)c([N+](=O)[O-])c(N)n1,pIC50,L1210 [1],4.51
same,ILS at 200 mg/kg,P388 [25],0%
CCOC(=O)Nc1cc(N[C@H](C)[C@@H](O)c2ccc(O)cc2)c([N+](=O)[O-])c(N)n1,pIC50,L1210 [1],4.64
same,ILS at 200 mg/kg,P388 [25],0%
CCOC(=O)Nc1cc(NC(CC)C(=O)c2ccccc2)c([N+](=O)[O-])c(N)n1 (stereo unspecified),pIC50,L1210 [1],< 4.00
CCOC(=O)Nc1cc(NCCc2ccccc2)c(N)c(N)n1,pIC50,[27],4.12
CCCCC(Nc1cc(NC(=O)OCC)nc(N)c1N)C(C)O (stereo unspecified),pIC50,L1210 [1],5.77
same,ILS at 200 mg/kg,P388 [28],45%
CCOC(=O)Nc1cc(NC(C)C(O)COc2ccccc2)c(N)c(N)n1 (stereo unspecified),pIC50,L1210 [1],4.68
CCCCC(O)C(C)Nc1cc(NC(=O)OCC)nc(N)c1N (stereo unspecified),pIC50,L1210 [1],4.74
same,ILS at 200 mg/kg,P388 [25],10%
CCOC(=O)Nc1cc(NC(CC)C(O)c2ccccc2)c([N+](=O)[O-])c(N)n1 (stereo unspecified),pIC50,L1210 [1],4.66
